These results are taken from ChEMBL document CHEMBL1151206, “Glycosidase-inhibiting pyrrolidines and pyrrolizidines with a long side chain in Scilla peruviana” (J Nat Prod, 2004).

Assay [1] is described as follows: Inhibition of rice alpha-glucosidase by spectrophotometry. Further details: species or system Oryza sativa.
The target in assay [2] is T1, Tissue alpha-L-fucosidase (Bos taurus) (UniProt Q2KIM0).
T1 sequence (whole entry): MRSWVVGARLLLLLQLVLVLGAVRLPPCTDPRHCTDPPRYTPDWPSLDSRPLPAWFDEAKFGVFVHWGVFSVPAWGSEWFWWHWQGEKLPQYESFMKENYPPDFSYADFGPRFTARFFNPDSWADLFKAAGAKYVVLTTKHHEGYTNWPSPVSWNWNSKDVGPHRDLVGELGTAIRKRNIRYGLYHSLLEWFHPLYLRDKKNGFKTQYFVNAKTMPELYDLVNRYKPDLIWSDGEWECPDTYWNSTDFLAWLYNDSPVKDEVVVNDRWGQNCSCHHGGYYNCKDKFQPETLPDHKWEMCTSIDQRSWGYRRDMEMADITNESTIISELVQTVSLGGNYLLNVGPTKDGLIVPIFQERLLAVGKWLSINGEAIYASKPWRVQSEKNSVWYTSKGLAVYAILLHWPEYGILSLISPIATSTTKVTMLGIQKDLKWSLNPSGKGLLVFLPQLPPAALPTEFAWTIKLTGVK
The experiment in a line: Inhibition of bovine epididymis alpha-L-fucosidase at 1000 uM by spectrophotometry. The method in brief:
(§1)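 Commercial enzymes (P. decumbens alpha-L-rhamnosidase at pH 4.5, bovine epididymis alpha-L-fucosidase at pH 5.5, coffee bean alpha-galactosidase at pH 6.5) were incubated with 2 mM p-nitrophenyl glycoside in a 1 mL reaction. The reaction was stopped with 2 mL of 400 mM Na2CO3 and p-nitrophenol was read at 400 nm.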

A short description of assay [3]: Inhibition of almond beta-glucosidase by spectrophotometry. Further details: species or system Prunus dulcis. The method in brief: (§2)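 Commercial enzyme assayed with the matching p-nitrophenyl glycoside (2 mM) in a 1 mL reaction, at pH 5.0 for the C. saccharolyticum and almond beta-glucosidases, pH 6.8 for bovine liver beta-galactosidase and pH 6.8 for yeast alpha-glucosidase. The reaction was stopped with 2 mL of 400 mM Na2CO3 and released p-nitrophenol was read at 400 nm. IC50 was determined.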

The species entered for assay [4] is Rattus norvegicus. The experiment in a line: Inhibition of rat epididymis beta-galactosidase at 1000 uM by spectrophotometry. An outline of the steps: (§3)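 Enzyme source was rat epididymal fluid purified from epididymis, assayed at pH 5.2 with 2 mM of the relevant p-nitrophenyl glycoside in a 1 mL reaction. The reaction was stopped with 2 mL of 400 mM Na2CO3 and p-nitrophenol was measured at 400 nm.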

The target in assay [5] is T2, Lysosomal acid glucosylceramidase (Homo sapiens) (UniProt P04062).
T2 sequence (whole entry): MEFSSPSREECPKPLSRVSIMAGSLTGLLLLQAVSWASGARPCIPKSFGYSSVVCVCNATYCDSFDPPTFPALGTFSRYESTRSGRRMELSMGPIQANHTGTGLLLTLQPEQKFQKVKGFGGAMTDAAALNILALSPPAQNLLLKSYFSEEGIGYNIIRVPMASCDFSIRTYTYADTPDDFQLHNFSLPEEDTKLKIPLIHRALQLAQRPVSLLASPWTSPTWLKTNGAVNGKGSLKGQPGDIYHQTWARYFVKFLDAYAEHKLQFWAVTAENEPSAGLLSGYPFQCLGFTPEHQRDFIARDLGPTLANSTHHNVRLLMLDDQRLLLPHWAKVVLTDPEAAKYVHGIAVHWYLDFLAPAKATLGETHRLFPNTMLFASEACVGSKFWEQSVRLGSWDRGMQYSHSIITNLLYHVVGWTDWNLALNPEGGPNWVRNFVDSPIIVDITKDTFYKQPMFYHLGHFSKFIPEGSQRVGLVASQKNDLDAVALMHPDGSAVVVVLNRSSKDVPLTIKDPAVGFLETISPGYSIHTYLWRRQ
The experiment in a line: Inhibition of human placental beta-glucocerebrosidase at 1000 uM by spectrophotometry.

Assay [6] is described as follows: Inhibition of rat epididymis alpha-mannosidase by spectrophotometry. The method in brief:
(§4)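 Substrate was the matching p-nitrophenyl glycoside at 2 mM. Penicillium decumbens α-L-rhamnosidase was run at pH 4.5. α-Mannosidase came from purified rat epididymal fluid and was run at pH 5.2. Reactions were stopped with 400 mM Na2CO3, and released p-nitrophenol was read at 400 nm.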

The nature of assay [7]: Inhibition of Penicillium decumbens alpha-L-rhamnosidase by spectrophotometry. An outline of the steps:
as §4

For assay [8], the target named is T3, Beta-galactosidase (Bos taurus, UniProt Q58D55).
T3 sequence (Q58D55 whole entry): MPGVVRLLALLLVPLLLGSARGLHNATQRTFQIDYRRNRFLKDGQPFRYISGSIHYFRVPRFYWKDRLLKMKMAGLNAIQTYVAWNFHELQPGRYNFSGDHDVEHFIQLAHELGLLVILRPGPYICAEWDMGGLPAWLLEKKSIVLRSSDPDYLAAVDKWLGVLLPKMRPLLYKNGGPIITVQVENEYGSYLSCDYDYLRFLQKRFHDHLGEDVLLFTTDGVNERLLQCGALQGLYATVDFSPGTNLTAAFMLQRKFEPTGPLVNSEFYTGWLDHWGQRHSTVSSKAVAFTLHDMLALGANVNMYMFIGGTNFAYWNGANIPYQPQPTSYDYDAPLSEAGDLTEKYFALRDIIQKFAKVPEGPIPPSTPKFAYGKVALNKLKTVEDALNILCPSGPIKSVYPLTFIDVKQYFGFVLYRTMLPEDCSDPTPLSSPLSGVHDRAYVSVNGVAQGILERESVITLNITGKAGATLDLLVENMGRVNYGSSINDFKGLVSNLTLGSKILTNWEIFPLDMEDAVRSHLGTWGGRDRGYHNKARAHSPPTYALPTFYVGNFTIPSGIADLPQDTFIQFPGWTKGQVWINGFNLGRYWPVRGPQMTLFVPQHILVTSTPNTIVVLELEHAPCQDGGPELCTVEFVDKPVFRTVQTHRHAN
The experiment in a line: Inhibition of bovine liver beta-galactosidase by spectrophotometry. The method in brief: as §2

A short description of assay [9]: Inhibition of yeast alpha-glucosidase by spectrophotometry. Also noted: species or system Saccharomyces cerevisiae. The method in brief: as §2
For assay [10], the target named is Alpha-galactosidase (Coffea arabica) (UniProt Q42656). The experiment in a line: Inhibition of coffee bean alpha-galactosidase at 1000 uM by spectrophotometry. An outline of the steps: as §1
Alpha-galactosidase (Coffea arabica), sequence (Q42656 16-378 limits assumed): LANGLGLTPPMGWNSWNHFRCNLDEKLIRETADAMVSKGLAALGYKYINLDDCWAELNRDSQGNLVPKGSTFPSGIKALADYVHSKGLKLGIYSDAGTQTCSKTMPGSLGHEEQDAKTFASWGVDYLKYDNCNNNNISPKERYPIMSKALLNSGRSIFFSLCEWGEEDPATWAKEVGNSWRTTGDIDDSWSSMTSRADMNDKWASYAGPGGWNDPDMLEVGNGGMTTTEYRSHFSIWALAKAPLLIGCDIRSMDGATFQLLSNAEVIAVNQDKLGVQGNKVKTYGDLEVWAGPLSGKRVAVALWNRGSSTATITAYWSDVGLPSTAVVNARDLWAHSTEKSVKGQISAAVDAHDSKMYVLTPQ
A short description of assay [11]: Inhibition of Caldocellum saccharolyticum beta-glucosidase by spectrophotometry. Also noted: species or system Caldicellulosiruptor saccharolyticus. The method in brief:
as §2

The target of assay [12] is T4, Beta-mannosidase (Rattus norvegicus) (UniProt Q4FZV0).
T4 sequence (whole entry): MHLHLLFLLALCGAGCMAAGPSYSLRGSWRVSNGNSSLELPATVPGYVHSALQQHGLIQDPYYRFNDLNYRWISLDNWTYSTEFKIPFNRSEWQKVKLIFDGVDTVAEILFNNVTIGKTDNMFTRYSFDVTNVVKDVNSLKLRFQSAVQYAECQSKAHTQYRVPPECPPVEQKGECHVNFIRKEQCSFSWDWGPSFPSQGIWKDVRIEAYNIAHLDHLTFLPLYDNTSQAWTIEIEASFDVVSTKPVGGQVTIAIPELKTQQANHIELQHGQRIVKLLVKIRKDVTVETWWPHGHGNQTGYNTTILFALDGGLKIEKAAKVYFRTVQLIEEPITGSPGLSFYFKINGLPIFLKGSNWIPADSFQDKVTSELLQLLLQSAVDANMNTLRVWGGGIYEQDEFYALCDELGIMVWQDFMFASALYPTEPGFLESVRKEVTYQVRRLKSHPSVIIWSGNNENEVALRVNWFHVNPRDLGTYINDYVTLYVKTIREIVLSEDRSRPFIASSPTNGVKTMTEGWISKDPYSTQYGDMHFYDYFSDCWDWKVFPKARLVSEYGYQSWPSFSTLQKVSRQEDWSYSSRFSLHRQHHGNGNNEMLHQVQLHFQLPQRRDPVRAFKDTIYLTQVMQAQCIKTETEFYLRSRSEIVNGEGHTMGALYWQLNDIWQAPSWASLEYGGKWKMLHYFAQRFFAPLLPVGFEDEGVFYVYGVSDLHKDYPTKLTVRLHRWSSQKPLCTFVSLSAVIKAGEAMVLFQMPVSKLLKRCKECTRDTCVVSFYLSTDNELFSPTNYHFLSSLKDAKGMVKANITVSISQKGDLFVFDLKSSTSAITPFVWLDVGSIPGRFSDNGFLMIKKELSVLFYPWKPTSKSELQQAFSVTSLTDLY
The experiment in a line: Inhibition of rat epididymis beta-mannosidase at 1000 uM by spectrophotometry.

The species entered for assay [13] is Rattus norvegicus. The experiment in a line: Inhibition of rat epididymis alpha-mannosidase at 1000 uM by spectrophotometry. An outline of the steps: as §3
Assay [14] concerns Penicillium decumbens. The experiment in a line: Inhibition of Penicillium decumbens alpha-L-rhamnosidase at 1000 uM by spectrophotometry. An outline of the steps: as §1
Assay [15] has as its target T5, Lysosomal acid glucosylceramidase (Homo sapiens, UniProt P04062).
T5 sequence (P04062 whole entry): T2 sequence (whole entry)
The experiment in a line: Inhibition of human placental beta-glucocerebrosidase by spectrophotometry. An outline of the steps:
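Human placental beta-glucocerebrosidase (Ceredase) was assayed at pH 5.5 with 2 mM p-nitrophenyl glycoside substrate in a 1 mL reaction. The reaction was stopped with 2 mL of 400 mM Na2CO3 and released p-nitrophenol was read at 400 nm.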

For assay [16], the target named is T6, Beta-mannosidase (Rattus norvegicus, UniProt Q4FZV0).
T6 sequence (Q4FZV0 whole entry): T4 sequence (whole entry)
The experiment in a line: Inhibition of rat epididymis beta-mannosidase by spectrophotometry. An outline of the steps:
as §3

The IC50 is the concentration needed to halve the response being measured. The low end stands for inhibition by little substance, the high end for a need for much substance. As usually defined, the inhibition is the change of the read-out against control, counted positive when it falls. A lower inhibition goes with a weak effect.

Where only a bound is given, the exact number is not on record here.

As to `CC(O)CC(O)[C@@H]1CC[C@@H]2[C@H](O)[C@H](O)[C@@H](CO)N21` (some centres undefined), the IC50 in [1] turned out to be 300 µM; in [3], 9.5 µM; in assay [6], 680 µM; in assay [7], 180 µM; in assay [8], 830 µM; in assay [9], 3.6 µM. In assay [11], this molecule returned a half-inhibitory concentration (IC50) of 5.1 µM. Moreover, the inhibition in [2], in assay [4], in assay [5], in assay [10] and in [12] was less than 50% throughout.
`OCC(O)CCCCC(O)CC(O)CCC[C@@H](O)[C@H]1N[C@H](CO)[C@@H](O)[C@@H]1O` (some centres undefined): the IC50 stood at 265 µM in assay [1]; 6.6 µM in assay [3]; 970 µM in assay [15]; 0.09 µM in assay [8]; 220 µM in [9]; 0.08 µM in assay [11]. The IC50 in assay [16] is 9.3 µM. The inhibition in [2], in assay [4], in assay [13], in assay [14] and in assay [10] was less than 50% throughout.
